Experimental data from ChEMBL document CHEMBL1949525, “Boranophosphate isoster controls P2Y-receptor subtype selectivity and metabolic stability of dinucleoside polyphosphate analogues” (J Med Chem, 2012).
Calls of active or inactive are those of the source. The rule behind the calls is not given here.

Tests used:
[1] = Stability of the compound assessed as human e-NPP3-mediated compound hydrolysis by HPLC analysis; format: ADME
[2] = Stability of the compound assessed as human e-NPP1-mediated hydrolysis at pH 8.5 after 20 mins by HPLC analysis; format: ADME; conditions: buffer, pH 8.5, 20 min
How it was run: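 Human NPP1 preparation preincubated 3 min at 37 °C in 1 mM CaCl2, 200 mM NaCl, 10 mM KCl, 100 mM Tris, pH 8.5. Started with 0.2 mM dinucleotide solution (added volume) and stopped after 20 min in ice-cold perchloric acid. Neutralised with KOH, then NMP formation followed by HPLC. Percent substrate hydrolysed is the mean of two experiments run in triplicate.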

[3] = Chemical stability of the compound at pH mimicking gastric juice acidity; format: physicochemical; conditions: simulated gi fluid
[4] = Chemical stability of the compound at physiological conditions; format: physicochemical
[5] = Selectivity ratio of EC50 for rat P2Y purinoceptor 6 receptor to EC50 for turkey P2Y purinoceptor 1 receptor
How it was run: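 1321N1 astrocytoma cells lacking endogenous P2Y receptors, stably transfected with turkey P2Y1, human P2Y2, human P2Y4 or rat P2Y6, grown in DMEM with 5% FBS, penicillin/streptomycin and 500 µg/mL G-418. Fura-2-loaded cell suspensions were exposed at 37 °C in 10 mM Hepes-buffered saline, pH 7.4, with 1 mM CaCl2 and 1 mM MgCl2. Peak [Ca2+]i rise by dual-excitation spectrofluorometry across concentrations; EC50 from curve fits; three experiments on separate days per subtype.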

[6] = target: P2Y purinoceptor 6 (Rattus norvegicus) (UniProt Q63371); assay: Antagonist activity at rat P2Y purinoceptor 6 expressed in human 1321N1 cells assessed as inhibition of UDP-induced increase in intracellular calcium concentration by spectrofluorimetry; format: functional, cell-based
Sequence of P2Y purinoceptor 6 (Rattus norvegicus) (Q63371 whole entry): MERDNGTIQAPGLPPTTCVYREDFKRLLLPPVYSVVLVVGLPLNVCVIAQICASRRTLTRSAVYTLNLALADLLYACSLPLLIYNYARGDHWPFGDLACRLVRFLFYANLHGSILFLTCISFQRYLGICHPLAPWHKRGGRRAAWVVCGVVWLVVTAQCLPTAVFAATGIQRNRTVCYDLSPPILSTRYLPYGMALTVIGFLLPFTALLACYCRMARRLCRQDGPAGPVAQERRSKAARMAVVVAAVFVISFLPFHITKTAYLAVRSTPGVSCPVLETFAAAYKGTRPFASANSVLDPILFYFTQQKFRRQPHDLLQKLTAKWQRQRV
How it was run: (§1)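 Fura-2-loaded 1321N1 transfectants (turkey P2Y1, human P2Y2/P2Y4, rat P2Y6) in Hepes-buffered saline, pH 7.4, at 37 °C. Analogues were tested against equimolar reference agonist: 2-MeS-ADP for P2Y1, UTP for P2Y2/4, UDP for P2Y6. Blockade of the [Ca2+]i rise was followed by dual-excitation spectrofluorometry.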

P2Y purinoceptor 4 = P2Y purinoceptor 4 (Homo sapiens, UniProt P51582); assay: Antagonist activity at human P2Y purinoceptor 4 expressed in human 1321N1 cells assessed as inhibition of UTP-induced increase in intracellular calcium concentration by spectrofluorimetry; format: functional, cell-based; how it was run: as §1
Sequence of P2Y purinoceptor 4 (P51582 whole entry): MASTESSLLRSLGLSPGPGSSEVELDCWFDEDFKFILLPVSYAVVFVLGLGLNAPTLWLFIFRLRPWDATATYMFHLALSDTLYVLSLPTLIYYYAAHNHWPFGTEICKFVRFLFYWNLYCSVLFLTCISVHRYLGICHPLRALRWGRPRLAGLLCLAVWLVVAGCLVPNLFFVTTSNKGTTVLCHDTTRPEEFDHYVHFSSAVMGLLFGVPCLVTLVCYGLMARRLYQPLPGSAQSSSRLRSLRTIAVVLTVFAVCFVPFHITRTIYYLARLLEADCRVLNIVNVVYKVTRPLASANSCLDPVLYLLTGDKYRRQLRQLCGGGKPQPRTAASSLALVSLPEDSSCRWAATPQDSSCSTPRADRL

[7] = target: P2Y purinoceptor 1 (Meleagris gallopavo) (UniProt P49652); assay: Antagonist activity at turkey P2Y purinoceptor 1 expressed in human 1321N1 cells assessed as inhibition of 2-Sme-ADP-induced increase in intracellular calcium concentration by spectrofluorimetry; format: functional, cell-based; how it was run: as §1
Sequence of P2Y purinoceptor 1 (Meleagris gallopavo) (P49652 whole entry): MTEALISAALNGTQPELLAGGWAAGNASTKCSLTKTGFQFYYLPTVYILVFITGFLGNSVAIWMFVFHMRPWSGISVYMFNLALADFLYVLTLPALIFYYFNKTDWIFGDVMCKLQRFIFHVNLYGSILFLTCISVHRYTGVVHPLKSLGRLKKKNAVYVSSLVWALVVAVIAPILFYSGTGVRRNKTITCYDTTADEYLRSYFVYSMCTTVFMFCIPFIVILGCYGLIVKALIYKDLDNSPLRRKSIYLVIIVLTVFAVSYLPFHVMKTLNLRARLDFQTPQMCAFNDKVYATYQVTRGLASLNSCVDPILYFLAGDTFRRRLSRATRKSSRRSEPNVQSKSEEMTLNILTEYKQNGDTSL

[8] = target: P2Y purinoceptor 6 (Rattus norvegicus) (UniProt Q63371); assay: Agonist activity at rat P2Y purinoceptor 6 expressed in human 1321N1 cells assessed as increase in intracellular calcium concentration at 100 uM by spectrofluorimetry; format: functional, cell-based
P2Y purinoceptor 2 [9] = target: T1, P2Y purinoceptor 2 (Homo sapiens, UniProt P41231); assay: Antagonist activity at human P2Y purinoceptor 2 expressed in human 1321N1 cells assessed as inhibition of UTP-induced increase in intracellular calcium concentration by spectrofluorimetry; format: functional, cell-based; how it was run: as §1
T1 sequence (P41231 whole entry): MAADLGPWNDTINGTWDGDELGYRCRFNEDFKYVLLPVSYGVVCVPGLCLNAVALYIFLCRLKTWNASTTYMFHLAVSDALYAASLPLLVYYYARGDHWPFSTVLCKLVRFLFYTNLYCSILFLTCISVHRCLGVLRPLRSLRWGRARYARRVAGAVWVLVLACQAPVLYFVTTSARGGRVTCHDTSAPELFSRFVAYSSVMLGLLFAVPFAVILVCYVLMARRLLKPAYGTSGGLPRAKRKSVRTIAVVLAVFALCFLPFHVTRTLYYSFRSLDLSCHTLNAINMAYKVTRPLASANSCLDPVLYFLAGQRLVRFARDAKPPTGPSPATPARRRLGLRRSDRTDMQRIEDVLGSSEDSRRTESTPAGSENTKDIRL

P2Y purinoceptor 2 [10] = target: T1, P2Y purinoceptor 2; assay: Agonist activity at human P2Y purinoceptor 2 expressed in human 1321N1 cells assessed as increase in intracellular calcium concentration at 100 uM by spectrofluorimetry; format: functional, cell-based
[11] = target: P2Y purinoceptor 1 (Meleagris gallopavo) (UniProt P49652); assay: Agonist activity at turkey P2Y purinoceptor 1 expressed in human 1321N1 cells assessed as increase in intracellular calcium concentration at 100 uM by spectrofluorimetry; format: functional, cell-based

For `BP(=O)(OP(=O)(O)OC[C@H]1O[C@@H](n2cnc3c(N)ncnc32)[C@H](O)[C@@H]1O)OP(=O)(O)OC[C@H]1O[C@@H](n2cnc3c(N)ncnc32)[C@H](O)[C@@H]1O.CCCCN(CCCC)CCCC.CCCCN(CCCC)CCCC.CCCCN(CCCC)CCCC`, which Stability [1] is on record?
Its Stability is “Stable”.

And the Stability [2]?
Its Stability is “Stable”.

What about the Stability [3] of the same molecule?
The Stability was “Stable”.

What about the Stability [4] of the same molecule?
The Stability was “Stable”.

Which Ratio EC50 [5] does the source give for `BP(=O)(OP(=O)(O)OC[C@H]1O[C@@H](n2cnc3c(N)ncnc32)[C@H](O)[C@@H]1O)OP(=O)(O)OP(=O)(O)OC[C@H]1O[C@@H](n2ccc(=O)[nH]c2=O)[C@H](O)[C@@H]1O.CCCCN(CCCC)CCCC.CCCCN(CCCC)CCCC.CCCCN(CCCC)CCCC.CCCCN(CCCC)CCCC` (mixture of isomers) here?
The Ratio EC50 was 42.

For `BP(=O)(OP(=O)(O)OC[C@H]1O[C@@H](n2cnc3c(N)ncnc32)[C@H](O)[C@@H]1O)OP(=O)(O)OP(=O)(O)OC[C@H]1O[C@@H](n2cnc3c(N)ncnc32)[C@H](O)[C@@H]1O.CCCCN(CCCC)CCCC.CCCCN(CCCC)CCCC.CCCCN(CCCC)CCCC.CCCCN(CCCC)CCCC` (stereo in doubt; 6A), which Activity [6] is on record?
The Activity was “inactive”.

And the Activity (P2Y purinoceptor 4)?
The Activity was “inactive”.

And the Activity [7]?
The Activity was “inactive”.

And the Activity [8]?
The Activity was “Active”.

What about the Activity (P2Y purinoceptor 2 [9]) of the same molecule?
Its Activity is “inactive”.

Which Activity [6] does the source give for `BP(=O)(OP(=O)(O)OC[C@H]1O[C@@H](n2cnc3c(N)ncnc32)[C@H](O)[C@@H]1O)OP(=O)(O)OP(=O)(O)OC[C@H]1O[C@@H](n2cnc3c(N)ncnc32)[C@H](O)[C@@H]1O.CCCCN(CCCC)CCCC.CCCCN(CCCC)CCCC.CCCCN(CCCC)CCCC.CCCCN(CCCC)CCCC` (stereo in doubt; 6B) here?
Its Activity is “inactive”.

And the Activity (P2Y purinoceptor 4)?
Its Activity is “inactive”.

And the Activity [7]?
The Activity was “inactive”.

And the Activity [8]?
The Activity was “Active”.

What about the Activity (P2Y purinoceptor 2 [9]) of the same molecule?
Its Activity is “inactive”.

What does the source list for `BP(=O)(OP(=O)(O)OC[C@H]1O[C@@H](n2ccc(=O)[nH]c2=O)[C@H](O)[C@@H]1O)OP(=O)(O)OP(=O)(O)OC[C@H]1O[C@@H](n2ccc(=O)[nH]c2=O)[C@H](O)[C@@H]1O.CCCCN(CCCC)CCCC.CCCCN(CCCC)CCCC.CCCCN(CCCC)CCCC.CCCCN(CCCC)CCCC` (stereo in doubt; 7A)?
Activity [6]: inactive; Activity (P2Y purinoceptor 4): inactive; Activity (P2Y purinoceptor 2 [10]): Active; Activity [7]: inactive; Activity (P2Y purinoceptor 2 [9]): inactive; Activity [11]: Active

For `BP(=O)(OP(=O)(O)OC[C@H]1O[C@@H](n2ccc(=O)[nH]c2=O)[C@H](O)[C@@H]1O)OP(=O)(O)OP(=O)(O)OC[C@H]1O[C@@H](n2cnc3c(N)ncnc32)[C@H](O)[C@@H]1O.CCCCN(CCCC)CCCC.CCCCN(CCCC)CCCC.CCCCN(CCCC)CCCC.CCCCN(CCCC)CCCC` (stereo in doubt; 9A), which Activity [6] is on record?
The Activity was “inactive”.

And the Activity (P2Y purinoceptor 4)?
The Activity was “inactive”.

What about the Activity (P2Y purinoceptor 2 [10]) of the same molecule?
Its Activity is “Active”.

What about the Activity [7] of the same molecule?
The Activity was “inactive”.

What about the Activity (P2Y purinoceptor 2 [9]) of the same molecule?
The Activity was “inactive”.

With `BP(=O)(OC[C@H]1O[C@@H](n2ccc(=O)[nH]c2=O)[C@H](O)[C@@H]1O)OP(=O)(O)OP(=O)(O)OP(=O)(O)OC[C@H]1O[C@@H](n2ccc(=O)[nH]c2=O)[C@H](O)[C@@H]1O.CCCCN(CCCC)CCCC.CCCCN(CCCC)CCCC.CCCCN(CCCC)CCCC.CCCCN(CCCC)CCCC` (stereo in doubt; 13A) as the molecule, how does the Activity [6] read?
The Activity was “inactive”.

And the Activity (P2Y purinoceptor 4)?
The Activity was “inactive”.

What about the Activity (P2Y purinoceptor 2 [10]) of the same molecule?
Its Activity is “Active”.

And the Activity [7]?
Its Activity is “inactive”.

What about the Activity (P2Y purinoceptor 2 [9]) of the same molecule?
The Activity was “inactive”.
